# Columns and labels:
# [1] = Plasma clearance in rat; assay type: ADME
# [2] = Unbound volume of distribution in rat; assay type: ADME; conditions: in vivo
# [3] = Unbound clearance in rat; assay type: ADME; conditions: in vivo
# [4] = Oral bioavailability in rat; assay type: ADME, organism-based; conditions: in vivo
# Z-138 [5] = test: Antiproliferative activity against human Z138 cells incubated for 10 days by cell titer-glo assay; assay type: functional, cell-based; conditions: Z-138, 240 h
# [6] = target: Protein arginine N-methyltransferase 5 (Homo sapiens, UniProt O14744); test: Inhibition of PRMT5 (unknown origin) assessed as inhibition of symmetric dimethylation of arginine incubated for 3 days by fluorescence based cellular target engagement assay
# Method in brief: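 MCF-7 cells (4000/well, collagen-coated plates) in EMEM with 0.01 mg/mL insulin and 10% FBS; 10-point 1:3 titration from 10,000 nM; 3 days at 37 °C/5% CO2; fixed, permeabilized, anti-SDMA antibody, then Alexa488 anti-rabbit IgG plus Hoechst; nuclear fluorescence by high-content imaging versus DMSO; EC50 by four-parameter robust fit.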
# [7] = MRT in rat; assay type: ADME; conditions: in vivo
# [8] = Solubility of the compound in FaSSIF at pH 7 at 200 uM incubated for 24 hrs by UV-vis detection based HPLC analysis; assay type: physicochemical
# [9] = Solubility of the compound in […] at pH 2 at 200 uM incubated for 24 hrs by UV-vis detection based HPLC analysis; assay type: physicochemical
# Method in brief: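 10 mM DMSO stock added to 10 mM potassium phosphate buffer at pH 2 or pH 7, or FaSSIF pH 6.5, to 200 μM total; 24 h equilibration, filtration, then reverse-phase HPLC with UV–vis detection.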
# [10] = MRT in dog; assay type: ADME, Canis lupus familiaris; conditions: in vivo
# [11] = Oral bioavailability in dog; assay type: ADME, organism-based, Canis lupus familiaris; conditions: in vivo
# [12] = Unbound clearance in dog; assay type: ADME, Canis lupus familiaris; conditions: in vivo
# [13] = Unbound volume of distribution in dog; assay type: ADME, Canis lupus familiaris; conditions: in vivo
# Z-138 [14] = test: Antitumor activity against human Z138 cells implanted in CB17.SCID mouse assessed as tumor growth inhibition at […] measured at 13 days relative to control; assay type: functional; conditions: Z-138, po, 312 h, time 13 day, read-out: TGI
# [15] = Toxicity in CB17.SCID mouse implanted with human Z138 cells assessed as body weight change at 10 to 60 mg/kg, po bid measured up, to 14 days relative to control; assay type: organism-based; conditions: in vivo, 336 h, in the assay text read “po qd” for “po bid”, dose 10-60 mg/kg, time 14 day
# Method in brief: (§1)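 Female CB17.SCID mice implanted subcutaneously with 5 × 10⁶ Z138 cells; dosing began at about 100 mm³, n = 10 per group; daily PO at 10, 30 or 60 mpk QD or 5 mpk BID in 0.5% methylcellulose; tumor volume (L × W²)/2 and body weight twice weekly; %TGI at day 13 from change in tumor volume versus vehicle.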
# Z-138 [16] = test: Antitumor activity against human Z138 cells implanted in CB17.SCID mouse assessed as tumor growth inhibition at 30 mg/kg, po bid measured at 13 days relative to control; assay type: functional; conditions: Z-138, po, 312 h, time 13 day, read-out: TGI
# CYP3A4 = CYP3A4 (Homo sapiens, UniProt P08684); test: Ratio of IC50 for time dependent inhibition of CYP3A4 (unknown origin) in absence of NADPH to IC50 for time dependent inhibition of CYP3A4 (unknown origin) in presence of NADPH; conditions: read-out: Ratio IC50
# Z-138 [17] = test: Antitumor activity against human Z138 cells implanted in CB17.SCID mouse assessed as tumor growth inhibition at 60 mg/kg, po bid measured at 13 days relative to control; assay type: functional; conditions: Z-138, po, 312 h, time 13 day, read-out: TGI
# Z-138 [18] = test: Antitumor activity against human Z138 cells implanted in CB17.SCID mouse assessed as […] at 5 mg/kg, po bid measured at 13 days relative to control; assay type: functional; conditions: Z-138, po, 312 h, time 13 day, read-out: TGI; method in brief: as §1
# Sequence of Protein arginine N-methyltransferase 5 (O14744 whole entry): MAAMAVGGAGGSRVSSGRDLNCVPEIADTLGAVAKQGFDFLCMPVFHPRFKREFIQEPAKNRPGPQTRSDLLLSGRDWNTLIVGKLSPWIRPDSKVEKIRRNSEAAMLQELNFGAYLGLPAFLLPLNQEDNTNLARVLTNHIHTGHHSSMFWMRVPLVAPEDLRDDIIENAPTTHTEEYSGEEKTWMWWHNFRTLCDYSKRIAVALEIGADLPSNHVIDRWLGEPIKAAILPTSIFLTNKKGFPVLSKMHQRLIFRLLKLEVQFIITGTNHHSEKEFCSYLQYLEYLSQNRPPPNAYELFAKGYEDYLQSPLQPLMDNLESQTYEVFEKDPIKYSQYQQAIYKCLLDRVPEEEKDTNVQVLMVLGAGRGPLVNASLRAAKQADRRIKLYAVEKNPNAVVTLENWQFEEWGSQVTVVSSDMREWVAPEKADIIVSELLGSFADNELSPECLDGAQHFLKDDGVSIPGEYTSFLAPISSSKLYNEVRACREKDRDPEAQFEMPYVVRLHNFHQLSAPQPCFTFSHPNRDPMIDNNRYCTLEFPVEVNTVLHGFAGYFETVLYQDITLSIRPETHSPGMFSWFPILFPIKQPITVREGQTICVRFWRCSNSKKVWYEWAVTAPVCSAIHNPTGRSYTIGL
# Sequence of CYP3A4 (P08684 whole entry): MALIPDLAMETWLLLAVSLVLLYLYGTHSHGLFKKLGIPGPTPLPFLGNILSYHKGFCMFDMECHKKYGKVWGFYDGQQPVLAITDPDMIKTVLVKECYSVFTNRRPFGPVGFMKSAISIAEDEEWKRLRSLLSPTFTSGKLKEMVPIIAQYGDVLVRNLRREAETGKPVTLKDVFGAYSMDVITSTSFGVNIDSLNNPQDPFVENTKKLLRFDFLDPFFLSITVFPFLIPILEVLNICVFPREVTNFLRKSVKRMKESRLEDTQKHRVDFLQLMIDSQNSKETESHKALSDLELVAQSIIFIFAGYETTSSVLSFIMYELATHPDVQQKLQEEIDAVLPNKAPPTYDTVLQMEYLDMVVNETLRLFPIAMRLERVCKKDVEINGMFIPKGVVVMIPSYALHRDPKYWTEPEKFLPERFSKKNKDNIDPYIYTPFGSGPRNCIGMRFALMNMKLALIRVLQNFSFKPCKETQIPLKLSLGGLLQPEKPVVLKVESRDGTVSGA
clearance [1] [mL/min/kg],Vdu [2] [L/kg],CL free [3] [mL/min/kg],bioavailability [4] [%],EC50 [6] [nM],MRT [7] [h],"solubility at 24 h, 200 µM [8] [µM]","solubility at 24 h, 200 µM [9] [µM]",MRT [10] [h],bioavailability [11] [%],CL free [12] [mL/min/kg],Vdu [13] [L/kg],SMILES,EC50 (Z-138 [5]) [nM],inhibition in vivo (Z-138 [14]) [%],Activity [15],inhibition in vivo at 30 mg/kg (Z-138 [16]) [%],IC50 shift (CYP3A4),inhibition in vivo at 60 mg/kg (Z-138 [17]) [%],inhibition in vivo at 5 mg/kg (Z-138 [18]) [%]
9,150,789,17,1.5,3.2,123,149,–,–,–,–,Cc1nc(N)c2ccn([C@@H]3C[C@@H]4[C@H](Cc5ccc6cc(F)c(N)nc6c5)CC[C@]4(O)[C@H]3O)c2n1,4.1,–,–,–,–,–,–
24,33,374,77,0.89,1.3,94,157,–,–,–,–,Cc1ncnc2c1ccn2[C@@H]1C[C@@H]2[C@H](Cc3ccc4cc(F)c(N)nc4c3)CC[C@]2(O)[C@H]1O,3.5,–,–,–,–,–,–
25,29,1476,19,0.74,1.3,121,164,–,–,–,–,Nc1nc2cc(C[C@@H]3CC[C@@]4(O)[C@@H]3C[C@@H](n3cc(F)c5c(N)ncnc53)[C@@H]4O)ccc2cc1F,2.3,–,–,–,–,–,–
14,54,368,24,0.84,2.5,25,190,9.9,45,72,43,Nc1nc2cc(C[C@@H]3CC[C@@]4(O)[C@@H]3C[C@@H](n3cc(F)c5c(N)ncnc53)[C@@H]4O)cc(F)c2cc1F,5.8,–,–,–,–,–,–
4,139,1444,42,4.7,1.6,< 1,161,4.6,44,329,93,Cc1ncnc2c1ccn2[C@@H]1O[C@@H]2[C@@H](Oc3ccc4cc(Br)c(N)nc4c3)CC[C@]2(O)[C@H]1O,17,45,Non-Toxic,76,> 2.4,71,33
38,50,788,10,0.97,1.1,66,146,–,–,–,–,Cc1cn([C@@H]2C[C@@H]3[C@H](Cc4ccc5cc(F)c(N)nc5c4)CC[C@]3(O)[C@H]2O)c2ncnc(N)c12,3.7,–,–,–,–,–,–

# — ChEMBL document CHEMBL4808168, “The Discovery of Two Novel Classes of 5,5-Bicyclic Nucleoside-Derived PRMT5 Inhibitors for the Treatment of Cancer” (J Med Chem, 2021)
